Test results published in ChEMBL document CHEMBL1121835, “Synthesis and anxiolytic activity of 6-(substituted-phenyl)-1,2,4-triazolo[4,3-b]pyridazines” (J Med Chem, 1981).
The source made the active and inactive calls. The calls are words filed in the database; no cut-off is given here.

Legend:
[1] = target: GABA-A receptor; anion channel; assay: In vitro for inhibition of [3H]diazepam towards Benzodiazepine receptor from rat; type: protein-complex assay
Outline: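 Rat frontal cortex homogenized in ice-cold 0.32 M sucrose; crude P2 synaptosomal fraction resuspended in 50 mM Tris-HCl pH 7.4. IC50 read graphically from % inhibition vs log concentration plots.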

[2] = target: T1, GABA-A receptor; anion channel (Rattus norvegicus) (UniProt O09028+P15431+P18506+P18508+P19969+P20236+P23574+P23576+P28471+P28473+P30191+P62813+P63079+P63138+Q91ZM7+Q9ES14); assay: In vitro inhibition of [3H]diazepam binding towards Benzodiazepine receptor at 1 uM; type: protein-complex assay
Rattus norvegicus [3] = species on record: Rattus norvegicus; assay: Anxiolytic activity for protection against pentylenetetrazole-induced convulsions.; type: functional, organism-based
Outline: (§1)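 Rats in groups of 10, food-deprived 24 h, given 4–6 graded doses of compound orally (or ip where noted). PTZ at 23 mg/kg was injected iv into the caudal vein 60 min later. Protection meant no clonic seizure lasting at least 5 s. The number protected was counted and the ED50 estimated.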

Rattus norvegicus [4] = assay: In vivo protection against pentylenetetrazole-induced convulsions in the rat.; type: functional; outline: as §1
Rattus norvegicus [5] = assay: Hypotensive activity in saline-loaded spontaneously hypertensive rats following 100 mg/kg p.o. administration.; type: functional; parameters: unit not given beside the values; conditions: route oral
Outline: (§2)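 Male Okamoto SH rats, about 300 g, gavaged with compound suspended in 2% boiled starch, with 0.9% NaCl loading at 25 mL/kg, at 0 h. An identical dose without saline followed at 24 h. Mean arterial pressure was taken by iliac artery puncture under local lidocaine at 28 h. Values are from one to three rats.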

Rattus norvegicus [6] = assay: Hypotensive activity evaluated as mean arterial blood pressure (MABP) in saline-loaded spontaneously hypertensive rats dosed (per oral) at 25 mg/kg; type: functional; outline: as §2
Rattus norvegicus [7] = species on record: Rattus norvegicus; assay: Anxiolytic activity for protection against pentylenetetrazole-induced convulsions in experiment 2; type: functional; outline: as §1
Rattus norvegicus [8] = species on record: Rattus norvegicus; assay: Anxiolytic activity for protection against pentylenetetrazole-induced convulsions in experiment 1; type: functional; conditions: Rattus norvegicus; read-out: ED50; outline: as §1
Rattus norvegicus [9] = assay: Compound was evaluated for anxiolytic activity for protection against pentylenetetrazole-induced convulsions; no activity at 50 mg/kg; type: functional, organism-based; parameters: dose 50 mg/kg; outline: as §1
[10] = target: T1, GABA-A receptor; anion channel (Rattus norvegicus); assay: In vitro percent inhibition of [3H]diazepam binding to rat GABA-A benzodiazepine receptor at 1 uM; type: protein-complex assay
Rattus norvegicus [11] = assay: Compound was evaluated for anxiolytic activity for protection against pentylenetetrazole-induced convulsions; No activity at 50 mg/Kg; type: functional, organism-based; outline: as §1
Rattus norvegicus [12] = assay: Compound was evaluated for anxiolytic activity for protection against pentylenetetrazole-induced convulsions; No activity at 50 mg/kg; type: functional, organism-based; parameters: dose 50 mg/kg; outline: as §1
Rattus norvegicus [13] = species on record: Rattus norvegicus; assay: Average reduction in blood pressure over control (4 rats) at 2 hr in spontaneous hypertensive rats; type: functional
Outline: (§3)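 Conscious cannulated male Okamoto SH rats, 300–350 g, dosed po with vehicle (2% boiled starch) or compound at 1, 5, 10 and 25 mg/kg. A second po dose was given 20 h later, and pressure was recorded continuously for 4 h. The value is the mean reduction against controls at 2 and 4 h, n = 4.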

Rattus norvegicus [14] = species on record: Rattus norvegicus; assay: Average reduction in blood pressure over control (4 rats) at 4 hr in spontaneous hypertensive rats; type: functional; outline: as §3
Rattus norvegicus [15] = species on record: Rattus norvegicus; assay: Effect on […] seizures at 4 hr in rat; type: functional
Outline: (§4)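 Rats, oral dosing at three dose levels with six rats per dose; PTZ challenge (23 mg/kg iv, caudal vein) at the stated interval after dosing. Animals scored as protected if free of at least 5 s of uninterrupted clonic seizures. The median effective dose (mg/kg) is reported with its 95% confidence interval.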

Rattus norvegicus [16] = species on record: Rattus norvegicus; assay: Effect on […] seizures at 1 hr in rat; type: functional; outline: as §4
Rattus norvegicus [17] = species on record: Rattus norvegicus; assay: Effect on […] seizures at 6 hr in rat; type: functional; outline: as §4
Rattus norvegicus [18] = species on record: Rattus norvegicus; assay: Effect on […] seizures at 0.5 hr in rat; type: functional; outline: as §4
Rattus norvegicus [19] = species on record: Rattus norvegicus; assay: Effect on […] seizures at 7 hr in rat; type: functional; outline: as §4
Rattus norvegicus [20] = species on record: Rattus norvegicus; assay: Effect on […] seizures at 5 hr in rat; type: functional; outline: as §4
Rattus norvegicus [21] = species on record: Rattus norvegicus; assay: Effect on […] seizures at 2 hr in rat; type: functional; outline: as §4
Rattus norvegicus [22] = species on record: Rattus norvegicus; assay: Effect on […] seizures at 3 hr in rat; type: functional; outline: as §4

SMILES | inhibition [2] | ED50 (Rattus norvegicus [3]) | ED50 (Rattus norvegicus [4]) | MABP (Rattus norvegicus [5]) | also measured
COc1cccc(-c2ccc3nnc(C)n3n2)c1 | 74% | – | – | – | IC50 [1]: 309 nM
Clc1ccc(-c2ccc3nnc(-c4ccccc4)n3n2)cc1 | – | inactive | – | – | –
CCc1nnc2ccc(-c3ccc(C(F)(F)F)cc3)nn12 | – | – | ~50 mg/kg | 129 | MABP (Rattus norvegicus [6]): 157
FC(F)(F)c1nnc2ccc(-c3ccccc3)nn12 | – | – | – | – | ED50 (Rattus norvegicus [7]): 18 mg/kg; ED50 (Rattus norvegicus [8]): 15 mg/kg
COCc1nnc2ccc(-c3cccc(C(F)(F)F)c3)nn12 | 23% | – | 6.4 mg/kg | – | –
Clc1ccc(-c2ccc3nncn3n2)cc1Cl | – | inactive | – | – | –
O=[N+]([O-])c1cccc(-c2ccc3nncn3n2)c1 | – | – | 22 mg/kg | – | –
CN1C(=O)CN=C(c2ccccc2)c2cc(Cl)ccc21 [DIAZEPAM] | – | – | 1.8 mg/kg | – | –
Cc1cc2nncn2nc1-c1ccc(F)cc1 | – | inactive | – | 105 | –
CCc1nnc2ccc(-c3ccc(Cl)cc3)nn12 | – | inactive | – | 141 | –
Cc1cc2nnc(C)n2nc1-c1cccc(C(F)(F)F)c1 | 26% | – | 13.8 mg/kg | 129 | –
Cc1cc(-c2cccc(C(F)(F)F)c2)nn2cnnc12 | < 10% | – | – | 102 | EC50 (Rattus norvegicus [9]): Not Active
ClCc1nnc2ccc(-c3ccccc3)nn12 | 45% | – | – | – | inhibition [10]: 47%; ED50 (Rattus norvegicus [11]): inactive
Cc1nnc2ccc(-c3cccc(N)c3)nn12 | 60% | – | 12 mg/kg | – | inhibition [10]: 58%; IC50 [1]: 510 nM
Cc1nnc2ccc(-c3ccc(Cl)c(Cl)c3)nn12 | – | inactive | – | – | –
c1ccc(-c2ccc3nnc(-c4ccccc4)n3n2)cc1 | 74% | inactive | – | – | –
FC(F)(F)c1cccc(-c2ccc3nnc(CCl)n3n2)c1 | 67% | – | – | – | ED50 (Rattus norvegicus [11]): inactive; IC50 [1]: 391 nM
CCc1nnc2ccc(-c3ccccc3)nn12 | – | – | – | – | ED50 (Rattus norvegicus [12]): inactive
Cc1nnc2ccc(-c3ccccc3Cl)nn12 | < 10% | – | 14 mg/kg | 123 | –
Cc1nnc2ccc(-c3ccccc3F)nn12 | 37% | – | 10.4 mg/kg | – | IC50 [1]: 7450 nM
Cc1cccc(-c2ccc3nncn3n2)c1 | – | – | ~50 mg/kg | – | –
FC(F)(F)c1ccc(-c2ccc3nncn3n2)cc1 | 21% | – | 5.8 mg/kg | 85 | BP (Rattus norvegicus [13]): -15 mmHg; MABP (Rattus norvegicus [6]): 136; BP (Rattus norvegicus [14]): -12 mmHg
CNC1=Nc2ccc(Cl)cc2C(c2ccccc2)=[N+]([O-])C1 [CHLORDIAZEPOXIDE] | 75% | – | 1.7 mg/kg | – | IC50 [1]: 248 nM
COc1ccc(-c2ccc3nnc(C)n3n2)cc1 | – | inactive | – | – | –
Fc1ccc(-c2ccc3nncn3n2)cc1 | 16% | – | – | 88 | BP (Rattus norvegicus [13]): -26 mmHg; ED50 (Rattus norvegicus [7]): 2.2 mg/kg; MABP (Rattus norvegicus [6]): 123; ED50 (Rattus norvegicus [8]): 5 mg/kg; BP (Rattus norvegicus [14]): -31 mmHg
FC(F)(F)c1cccc(-c2ccc3nnc(C(F)(F)F)n3n2)c1 | 60% | inactive | – | – | –
CCCc1nnc2ccc(-c3ccccc3)nn12 | 38% | – | – | 110 | MABP (Rattus norvegicus [6]): 145
Cc1cccc(-c2ccc3nnc(C)n3n2)c1 | 68% | – | ~50 mg/kg | – | –
CCCc1nnc2ccc(-c3cccc(C(F)(F)F)c3)nn12 | – | inactive | – | 112 | MABP (Rattus norvegicus [6]): 165
Cc1nnc2ccc(-c3cccc(C(F)(F)F)c3)nn12 [CI-218872] | 77% | – | – | – | ED50 (Rattus norvegicus [15]): 1.8 mg/kg; ED50 (Rattus norvegicus [16]): 0.6 mg/kg; ED50 (Rattus norvegicus [17]): 2 mg/kg; ED50 (Rattus norvegicus [7]): 1.1 mg/kg; ED50 (Rattus norvegicus [18]): 0.5 mg/kg; IC50 [1]: 116 nM; ED50 (Rattus norvegicus [19]): 2.5 mg/kg; ED50 (Rattus norvegicus [20]): 1.7 mg/kg; ED50 (Rattus norvegicus [21]): 0.7 mg/kg; ED50 (Rattus norvegicus [8]): 1.7 mg/kg; ED50 (Rattus norvegicus [22]): 1 mg/kg
